Source: article PMC3531959 (ChemMedChem, 2012)
“Also recorded” adds a separate entry of the source.

Molecular target: Bos taurus Arp2/3 complex (Bos taurus, UniProt A7MB62+P61157)
Test: Pyrene actin polymerization assay
Assay type: biochemical
Details: for increase in IC50 relative to 1 / inhibition of Arp2/3 complex (in words): actin polymerization assay; for increase in IC50 relative to 1: compared to 1
In short: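 Bovine Arp2/3 complex from calf thymus, activated by human N-WASp-VCA (residues 428-505, E. coli-expressed). Rabbit muscle actin, 30% pyrene-labelled at […], Mg/EGTA-exchanged. Polymerization started by adding Arp2/3 and VCA; final buffer 10 mM imidazole pH 7.0, 50 mM KCl, 1 mM EGTA, 1 mM MgCl2, 1 mM DTT. Read at ex 365/em 407 nm every 10 s for 45 min. Inhibitor tested up to 200 μM. IC50 from a fit of maximal rate (nM actin s⁻¹) versus concentration.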

| IC50 [µM] | increase in IC50 relative to 1 | inhibition of Arp2/3 complex (in words) | IC50 relative to 2 (higher IC50 than 2) | SMILES |
| --- | --- | --- | --- | --- |
| 238 ± 91 | 15-20 fold |  |  | Cc1[nH]c2ccccc2c1CCNC(=O)c1cccc(Cl)c1F [Compound 8, 3-chloro-2-fluoro-N-(2-(2-methyl-1H-indol-3-yl)ethyl)benzamide] |
| 4 ± 1 |  |  |  | Cc1[nH]c2ccccc2c1CCNC(=O)c1ccc(O)cc1F [Compound 2, 2-fluoro-4-hydroxy-N-(2-(2-methyl-1H-indol-3-yl)ethyl)benzamide] |
| 181 ± 85 | 15-20 fold | greatly reduced or no inhibition |  | Cc1[nH]c2ccccc2c1CCNC(=O)c1ccc(Cl)cc1 [Compound 7, 4-chloro-N-(2-(2-methyl-1H-indol-3-yl)ethyl)benzamide] |
| 32 ± 18 | approximately 3 fold |  |  | Cc1[nH]c2ccccc2c1CCNC(=O)c1ccc(Cl)cc1F [Compound 6, 4-chloro-2-fluoro-N-(2-(2-methyl-1H-indol-3-yl)ethyl)benzamide] |
| 19 ± 6 | nearly double |  | fivefold | COc1ccc(C(=O)NCCc2c(C)[nH]c3ccccc23)c(F)c1 [Compound 4, 2-fluoro-4-methoxy-N-(2-(2-methyl-1H-indol-3-yl)ethyl)benzamide] |
|  |  | greatly reduced or no inhibition |  | Cc1[nH]c2ccccc2c1CCNC(=O)c1cccc(Cl)c1 [Compound 11, 3-chloro-N-(2-(2-methyl-1H-indol-3-yl)ethyl)benzamide] |

| SMILES | IC50 [µM] | increase in IC50 relative to 1 | inhibition of Arp2/3 complex (in words) | IC50 relative to 2 (higher IC50 than 2) |
| --- | --- | --- | --- | --- |
| Cc1[nH]c2ccccc2c1CCNC(=O)c1ccccc1Cl [Compound 10, 2-chloro-N-(2-(2-methyl-1H-indol-3-yl)ethyl)benzamide] |  |  | greatly reduced or no inhibition; also recorded: completely abolishes inhibition |  |
| Cc1[nH]c2ccc(Cl)cc2c1CCNC(=O)c1ccccc1F [Compound 3, N-(2-(5-chloro-2-methyl-1H-indol-3-yl)ethyl)-2-fluorobenzamide] | 18 ± 5 | nearly double; also recorded: only slightly |  |  |
